Assay results reported in publication PMC6235520 (Science Advances, 2018).
“And” between values parts separate entries of the source, which are not always exact repeats. Equal entries are not always repeated. Where two headings read alike, the source gives them in different places.

What was measured:
KCNQ2-R213A/KCNQ3 = assay: Two-electrode voltage clamp of KCNQ2-R213A/KCNQ3 in Xenopus oocytes; format: cell-based, human; details: at a given voltage
KCNQ2/3 channels = details: cited from earlier work
[1] = rats fed Mallotus philippensis extract; cited from earlier work
KCNQ1-KCNE3 = assay: Two-electrode voltage clamp of KCNQ1-KCNE3 in Xenopus oocytes; format: cell-based, human; details: 30 μM, across the voltage range studied
Summary of the method: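 Human KCNQ1 and KCNE3 cRNAs were injected into defolliculated stage V–VI oocytes (α-subunit cRNA 10 ng total per oocyte) and held 2–5 days at 16°C in Barth's with penicillin/streptomycin. Room-temperature TEVC used bath 96 mM NaCl, 4 mM KCl, 1 mM MgCl2, 1 mM CaCl2, 10 mM Hepes pH 7.6. Test compound was perfused 3 min at 1 ml/min. Prepulses were −80 to +40 mV in 20-mV steps, with tails at −30 mV; n = 8.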

human KCNQ1 = human KCNQ1 (Homo sapiens, UniProt P51787); assay: Two-electrode voltage clamp of KCNQ1 expressed in Xenopus laevis oocytes; format: cell-based; details: for negative shift in the voltage dependence of KCNQ1 activation: 100 μM compound; for effect on KCNQ1 gating kinetics (activation and deactivation rates): MTX 30 µM, CPT1 100 µM
[2] = Pharmacokinetics in rats fed Mallotus philippensis extract; details: equates to 2 μg/ml
KCNQ1-KCNE1 = KCNQ1-KCNE1 (Homo sapiens, UniProt P51787); assay: Two-electrode voltage clamp of KCNQ1-KCNE1 in Xenopus oocytes; format: cell-based
KCNQ2/KCNQ3-R242A = assay: Two-electrode voltage clamp of KCNQ2/KCNQ3-R242A in Xenopus oocytes; format: cell-based, human; details: compared with KCNQ2-R213A/KCNQ3 and wild type
BK = details: cited from earlier work
KCNQ1-KCNE4 = assay: Two-electrode voltage clamp of KCNQ1-KCNE4 in Xenopus oocytes; format: cell-based, human; details: 30 μM
Summary of the method: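 Oocytes (stage V–VI, defolliculated) were co-injected with human KCNQ1 and KCNE4 cRNAs (α-subunit 10 ng total) and kept 2–5 days at 16°C. TEVC was run at room temperature in 4 mM KCl/96 mM NaCl Hepes bath, pH 7.6, after 3-min gravity perfusion of 30 μM test compound. Raw tail currents at −30 mV followed prepulses from −80 to +40 mV; n = 5.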

hERG = details: cited from earlier work
KCNQ2-R213A/KCNQ3-R242A = assay: Two-electrode voltage clamp of KCNQ2-R213A/KCNQ3-R242A; format: cell-based, human
KCNQ1 = details: cited from earlier work
KCNQ1-R243A/KCNE1 = assay: Two-electrode voltage clamp of KCNQ1-R243A/KCNE1 in Xenopus oocytes; format: cell-based, human; details: MTX 10 μM; CPT1 100 µM
Summary of the method: (§1)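 Mutant channels were made by site-directed mutagenesis and expressed from human cRNA (α-subunit 10 ng per oocyte) in stage V–VI oocytes for 2–5 days at 16°C. Room-temperature TEVC used a pH 7.6 Hepes-buffered bath with 4 mM KCl. Compound was perfused for 3 min, then currents were recorded at −80 to +40 mV in 20-mV steps. Fold current augmentation was plotted against voltage.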

KCNQ1-R243A = assay: Two-electrode voltage clamp of KCNQ1-R243A mutant in Xenopus oocytes; format: cell-based, human; details: MTX 10 μM; CPT1 100 µM
Summary of the method: as §1

[3] = cited from earlier work

Chain of KCNQ1-KCNE1 (P51787 whole entry): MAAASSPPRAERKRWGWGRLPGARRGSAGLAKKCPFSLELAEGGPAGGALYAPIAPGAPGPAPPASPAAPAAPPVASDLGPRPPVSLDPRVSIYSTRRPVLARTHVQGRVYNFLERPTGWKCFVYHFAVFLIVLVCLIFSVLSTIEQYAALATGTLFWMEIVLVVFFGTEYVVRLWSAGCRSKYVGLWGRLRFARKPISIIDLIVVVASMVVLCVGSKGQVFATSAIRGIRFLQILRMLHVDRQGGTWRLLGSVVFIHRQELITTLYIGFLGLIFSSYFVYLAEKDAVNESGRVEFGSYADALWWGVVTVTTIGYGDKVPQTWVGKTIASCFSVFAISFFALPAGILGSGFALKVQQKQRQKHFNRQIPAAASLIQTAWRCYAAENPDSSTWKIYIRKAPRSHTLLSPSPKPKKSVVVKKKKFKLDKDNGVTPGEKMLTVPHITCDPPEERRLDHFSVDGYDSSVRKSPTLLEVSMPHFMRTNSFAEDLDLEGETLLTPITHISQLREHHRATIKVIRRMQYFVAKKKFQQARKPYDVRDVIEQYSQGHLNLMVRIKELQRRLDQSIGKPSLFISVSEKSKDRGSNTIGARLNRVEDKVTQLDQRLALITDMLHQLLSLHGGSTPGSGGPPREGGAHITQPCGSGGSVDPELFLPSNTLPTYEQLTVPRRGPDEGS
Chain of human KCNQ1 (P51787 whole entry): as the sequence (P51787 whole entry) above

Q: Which results are given for `CC(=O)c1c(O)c(C)c(O)c(Cc2c(O)c3c(c(C(=O)/C=C/c4ccccc4)c2O)OC(C)(C)C=C3)c1O` [MTX, mallotoxin]?
A: MTX-induced shift in the V0.5 of activation versus wild-type KCNQ2/3 (KCNQ2-R213A/KCNQ3): slightly greater; effect on KCNQ2/3 channels (KCNQ2/3 channels): activates; oral bioavailability [1]: > 20%; plasma concentrations [1]: > 2 µg/mL; effect on KCNQ1-KCNE3 channels (KCNQ1-KCNE3): moderately inhibited; shift in KCNQ1 activation voltage dependence (human KCNQ1; 30 μM MTX): −27 mV; effect on KCNQ1 current in presence of UCL2077 (human KCNQ1; 30 μM MTX, UCL2077 10 μM, hyperpolarized voltages): still augmented; rescue of KCNQ1 from inhibition by UCL2077 (human KCNQ1; 30 μM MTX, UCL2077 10 μM, positive voltages): ineffective; negative shift in the voltage dependence of KCNQ1 activation (human KCNQ1): −27 mV; MTX effects on KCNQ1 in high extracellular K+ (human KCNQ1; 50 mM extracellular K+, 10 µM MTX): preserved; EC50 (human KCNQ1; EC50 (dose response) for the ΔV0.5 activation of KCNQ1): 9.4 ± 0.1 µM; EC50 (human KCNQ1; KCNQ1 activation EC50, at −40 mV): 9.9 µM and 10 µM; effect on KCNQ1 gating kinetics (activation and deactivation rates) (human KCNQ1): speeded KCNQ1 activation and slowed its deactivation; KCNQ1 current fold increase (human KCNQ1; at −40 mV, 30 μM): 5.4 fold; plasma level converted to molar concentration [2]: 4 µM; EC50 (KCNQ1-KCNE1): 27.9 ± 0.3 µM; shift of V0.5 of activation of KCNQ1-KCNE1 (KCNQ1-KCNE1; 30 μM MTX): −45 mV; effect on KCNQ1-KCNE1 currents (KCNQ1-KCNE1; 30 μM, across the voltage range tested): strongly augmented; efficacy of MTX on KCNQ2/KCNQ3-R242A channels (KCNQ2/KCNQ3-R242A): even more efficacious; effect on BK potassium channel (BK): activate; effect on KCNQ1-KCNE4 activity (KCNQ1-KCNE4): minor augmentation; effect on hERG potassium channel (hERG): activate; sensitivity of RA-RA KCNQ2/3 channels to MTX (KCNQ2-R213A/KCNQ3-R242A): insensitive; effect on KCNQ1 potassium channel (KCNQ1): activate; sensitivity of KCNQ1-R243A/KCNE1 complexes to compound (KCNQ1-R243A/KCNE1): completely insensitive; sensitivity of KCNQ1-R243A to compound (KCNQ1-R243A): completely insensitive; toxicity [3]: toxic in large doses

Q: Which EC50 (human KCNQ1) does the source give for `CCC1=C(O)C(=O)CC1` [CPT1, 3-ethyl-2-hydroxy-2-cyclopenten-1-one] here?
A: 0.1 µM

Q: What about the “negative shift in the voltage dependence of KCNQ1 activation” value (human KCNQ1) of the same molecule?
A: −5 mV

Q: And the “potency on KCNQ1 relative to MTX” value (human KCNQ1; CPT1 versus MTX)?
A: 100 fold

Q: What about the “effect on KCNQ1 gating kinetics (activation and deactivation rates)” value (human KCNQ1) of the same molecule?
A: statistically significant speeding of activation and slowing of deactivation

Q: And the “KCNQ1 current fold increase” value (human KCNQ1; at −60 mV, 100 μM)?
A: 2.7 fold

Q: And the “sensitivity of KCNQ1-R243A/KCNE1 complexes to compound” value (KCNQ1-R243A/KCNE1)?
A: eliminated

Q: What about the “sensitivity of KCNQ1-R243A to compound” value (KCNQ1-R243A) of the same molecule?
A: eliminated
